Measured values reported in ChEMBL document CHEMBL1145628, “New tetrazole-based selective anandamide uptake inhibitors” (Bioorg Med Chem Lett, 2008).

Legend:
Cannabinoid receptor 1 = Cannabinoid receptor 1 (Homo sapiens, UniProt P21554); assay: Binding affinity to human CB1 receptor expressed in COS cells; assay type: cell-based
Procedure, shortened: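 Tested at CB1 receptors in transfected COS cells; means of 4 separate determinations.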

[1] = biological target: T1, Transient receptor potential cation channel subfamily V member 1 (Homo sapiens, UniProt Q8NER1); assay: Agonist activity at human TRPV1 channel expressed in human HEK293 cells assessed as elevation in intracellular calcium flux at 10 uM relative to ionomycin; assay type: functional, cell-based
T1 sequence (Q8NER1 whole entry): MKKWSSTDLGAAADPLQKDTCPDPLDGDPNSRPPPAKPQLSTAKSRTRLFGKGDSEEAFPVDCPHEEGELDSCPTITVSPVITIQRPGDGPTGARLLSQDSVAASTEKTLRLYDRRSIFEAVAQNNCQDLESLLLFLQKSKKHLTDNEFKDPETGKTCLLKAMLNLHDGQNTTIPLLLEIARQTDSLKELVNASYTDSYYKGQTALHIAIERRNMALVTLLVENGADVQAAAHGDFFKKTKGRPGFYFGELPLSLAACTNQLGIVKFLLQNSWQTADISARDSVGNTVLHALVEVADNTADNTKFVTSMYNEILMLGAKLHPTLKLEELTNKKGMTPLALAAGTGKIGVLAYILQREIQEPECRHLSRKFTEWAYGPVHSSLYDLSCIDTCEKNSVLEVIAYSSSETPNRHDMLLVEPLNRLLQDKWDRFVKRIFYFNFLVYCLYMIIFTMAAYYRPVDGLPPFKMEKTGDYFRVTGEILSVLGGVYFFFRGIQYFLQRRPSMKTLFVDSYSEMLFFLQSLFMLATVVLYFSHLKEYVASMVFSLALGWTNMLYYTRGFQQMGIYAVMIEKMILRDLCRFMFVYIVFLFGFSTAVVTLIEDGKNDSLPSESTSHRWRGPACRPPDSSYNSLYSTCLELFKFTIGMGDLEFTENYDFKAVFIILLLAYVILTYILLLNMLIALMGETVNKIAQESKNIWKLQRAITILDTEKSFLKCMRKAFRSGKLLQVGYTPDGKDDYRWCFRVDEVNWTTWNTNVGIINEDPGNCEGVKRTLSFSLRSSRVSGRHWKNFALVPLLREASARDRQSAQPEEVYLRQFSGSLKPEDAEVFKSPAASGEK
Procedure, shortened: (§1)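 HEK-293 cells overexpressing TRPV1 were used, with intracellular Ca2+ elevation as the read-out. The single-point value is the effect of 10 µM compound as percent of the Ca2+ response to 4 µM ionomycin. Data are means of 4 separate determinations.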

[2] = biological target: T2, Fatty-acid amide hydrolase 1 (Rattus norvegicus, UniProt P97612); assay: Inhibition of rat brain FAAH mediated [14C]anandamide hydrolysis
T2 sequence (P97612 whole entry): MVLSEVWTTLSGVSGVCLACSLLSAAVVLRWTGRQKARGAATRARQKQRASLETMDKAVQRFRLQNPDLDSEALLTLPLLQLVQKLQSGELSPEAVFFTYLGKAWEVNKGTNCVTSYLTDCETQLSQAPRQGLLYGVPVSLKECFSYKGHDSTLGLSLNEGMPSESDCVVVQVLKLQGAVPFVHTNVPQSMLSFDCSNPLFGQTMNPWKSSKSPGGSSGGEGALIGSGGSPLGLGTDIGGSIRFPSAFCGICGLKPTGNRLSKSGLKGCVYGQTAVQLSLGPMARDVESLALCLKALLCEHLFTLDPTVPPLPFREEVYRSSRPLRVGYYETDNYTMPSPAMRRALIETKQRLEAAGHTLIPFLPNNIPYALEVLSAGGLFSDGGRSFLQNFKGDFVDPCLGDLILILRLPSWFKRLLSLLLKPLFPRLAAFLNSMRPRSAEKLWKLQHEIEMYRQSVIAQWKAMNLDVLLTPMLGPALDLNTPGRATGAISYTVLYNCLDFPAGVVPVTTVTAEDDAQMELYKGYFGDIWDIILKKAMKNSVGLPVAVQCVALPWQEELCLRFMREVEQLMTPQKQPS
Procedure, shortened: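 Hydrolysis of [14C]anandamide was measured with rat brain membranes as the enzyme source; means of n = 4.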

Cannabinoid receptor 2 = Cannabinoid receptor 2 (Homo sapiens, UniProt P34972); assay: Binding affinity to human CB2 receptor expressed in COS cells; assay type: cell-based
Sequence of Cannabinoid receptor 2 (P34972 whole entry): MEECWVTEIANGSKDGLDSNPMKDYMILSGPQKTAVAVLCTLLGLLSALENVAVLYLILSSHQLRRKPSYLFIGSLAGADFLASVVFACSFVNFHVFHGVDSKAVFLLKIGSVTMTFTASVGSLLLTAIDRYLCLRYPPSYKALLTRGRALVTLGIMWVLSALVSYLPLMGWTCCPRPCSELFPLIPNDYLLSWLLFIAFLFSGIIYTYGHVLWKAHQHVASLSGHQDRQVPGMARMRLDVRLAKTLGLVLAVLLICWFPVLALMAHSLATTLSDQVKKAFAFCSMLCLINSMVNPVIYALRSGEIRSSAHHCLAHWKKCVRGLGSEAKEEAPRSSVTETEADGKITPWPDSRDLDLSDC
Procedure, shortened: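 Human CB2 receptor expressed by transfection in COS cells. Each value is the mean of 4 separate determinations.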

[3] = biological target: T3, Diacylglycerol lipase-alpha (Homo sapiens, UniProt Q9Y4D2); assay: Inhibition of human DAGLalpha mediated sn-1-[14C]oleoyl-2-arachidonoyl-glycerol hydrolysis to 2-AG in COS cell
T3 sequence (Q9Y4D2 whole entry): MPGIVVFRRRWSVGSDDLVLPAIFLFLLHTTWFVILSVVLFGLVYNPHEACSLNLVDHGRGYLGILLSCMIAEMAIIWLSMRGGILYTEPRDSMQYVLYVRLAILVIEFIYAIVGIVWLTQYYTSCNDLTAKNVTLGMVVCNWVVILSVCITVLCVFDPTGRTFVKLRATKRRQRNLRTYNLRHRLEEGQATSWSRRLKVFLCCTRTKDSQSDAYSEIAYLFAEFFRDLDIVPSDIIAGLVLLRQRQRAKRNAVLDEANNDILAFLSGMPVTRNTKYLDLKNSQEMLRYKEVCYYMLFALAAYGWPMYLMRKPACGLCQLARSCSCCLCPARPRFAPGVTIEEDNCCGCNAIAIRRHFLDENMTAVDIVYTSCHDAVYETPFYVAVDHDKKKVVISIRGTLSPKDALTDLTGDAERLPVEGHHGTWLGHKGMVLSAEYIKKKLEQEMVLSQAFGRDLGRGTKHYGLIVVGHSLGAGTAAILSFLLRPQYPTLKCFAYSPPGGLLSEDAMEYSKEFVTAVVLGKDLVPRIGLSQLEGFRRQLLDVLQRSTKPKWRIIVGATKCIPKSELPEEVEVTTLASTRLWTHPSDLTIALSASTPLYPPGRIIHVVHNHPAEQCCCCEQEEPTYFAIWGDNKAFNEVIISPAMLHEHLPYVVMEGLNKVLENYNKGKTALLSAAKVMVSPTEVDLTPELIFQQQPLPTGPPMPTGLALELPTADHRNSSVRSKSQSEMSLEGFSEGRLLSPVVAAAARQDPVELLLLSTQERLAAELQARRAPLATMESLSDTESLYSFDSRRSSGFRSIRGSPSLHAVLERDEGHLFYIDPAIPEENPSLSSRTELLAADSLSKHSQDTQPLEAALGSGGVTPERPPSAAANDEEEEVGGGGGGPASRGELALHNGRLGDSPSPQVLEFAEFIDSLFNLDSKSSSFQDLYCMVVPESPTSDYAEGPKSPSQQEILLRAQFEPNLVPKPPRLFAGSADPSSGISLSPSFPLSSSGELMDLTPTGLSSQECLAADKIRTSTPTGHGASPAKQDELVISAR
Procedure, shortened: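 Substrate: sn-1-[14C]oleoyl-2-arachidonoyl-glycerol. Conversion into 2-AG and [14C]oleic acid was followed using membranes of COS cells overexpressing human recombinant DAGLα; n = 4 means.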

[4] = biological target: Transient receptor potential cation channel subfamily A member 1 (Rattus norvegicus) (UniProt Q6RI86); assay: Agonist activity at rat TRPA1 channel expressed in human HEK293 cells assessed as elevation in intracellular calcium flux at 100 uM relative to mustard oil; assay type: functional, cell-based
Sequence of Transient receptor potential cation channel subfamily A member 1 (Rattus norvegicus) (Q6RI86 whole entry): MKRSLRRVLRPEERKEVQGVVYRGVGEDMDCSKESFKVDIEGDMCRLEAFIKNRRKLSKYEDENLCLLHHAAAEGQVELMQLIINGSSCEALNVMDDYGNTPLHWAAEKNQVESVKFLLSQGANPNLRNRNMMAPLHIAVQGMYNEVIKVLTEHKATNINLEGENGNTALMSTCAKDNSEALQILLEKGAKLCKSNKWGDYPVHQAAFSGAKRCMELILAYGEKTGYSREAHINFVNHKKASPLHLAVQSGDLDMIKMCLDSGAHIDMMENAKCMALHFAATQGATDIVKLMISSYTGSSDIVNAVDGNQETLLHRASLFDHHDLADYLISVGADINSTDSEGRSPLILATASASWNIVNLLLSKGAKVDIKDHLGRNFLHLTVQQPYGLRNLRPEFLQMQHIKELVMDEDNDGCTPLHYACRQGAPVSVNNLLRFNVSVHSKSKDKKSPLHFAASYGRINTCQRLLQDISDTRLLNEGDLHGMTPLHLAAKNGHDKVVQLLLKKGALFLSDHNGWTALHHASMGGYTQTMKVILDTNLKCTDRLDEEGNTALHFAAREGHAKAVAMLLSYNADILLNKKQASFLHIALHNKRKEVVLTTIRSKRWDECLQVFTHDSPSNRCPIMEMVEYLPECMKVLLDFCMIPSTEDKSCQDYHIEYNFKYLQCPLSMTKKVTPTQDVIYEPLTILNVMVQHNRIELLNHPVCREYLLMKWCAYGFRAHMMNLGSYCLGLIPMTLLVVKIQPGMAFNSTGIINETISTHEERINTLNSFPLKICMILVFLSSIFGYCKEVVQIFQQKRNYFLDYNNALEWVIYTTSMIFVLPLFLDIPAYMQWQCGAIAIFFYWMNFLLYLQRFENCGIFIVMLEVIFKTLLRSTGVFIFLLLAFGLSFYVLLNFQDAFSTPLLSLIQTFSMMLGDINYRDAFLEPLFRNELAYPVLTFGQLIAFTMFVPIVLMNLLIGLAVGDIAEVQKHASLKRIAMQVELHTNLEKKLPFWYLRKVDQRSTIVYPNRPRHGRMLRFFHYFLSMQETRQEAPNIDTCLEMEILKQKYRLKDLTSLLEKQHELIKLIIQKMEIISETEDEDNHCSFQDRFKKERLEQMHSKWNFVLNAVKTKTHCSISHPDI
Procedure, shortened: (§2)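 Stably rat TRPA1-transfected HEK-293 cells, grown 3 days, were loaded with 4 µM Fluo4-AM plus 0.02% Pluronic for 1 h at room temperature. They were washed and resuspended in Tyrode's buffer pH 7.4, and [Ca2+]i was read under stirring (ex 488/em 516 nm) before and after compound addition. EC50 is the half-maximal [Ca2+]i rise. Efficacy (100 µM compound) is expressed relative to 100 µM mustard oil; n = 4 means.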

[5] = biological target: T1, Transient receptor potential cation channel subfamily V member 1; assay: Agonist activity at human TRPV1 channel expressed in human HEK293 cells assessed as elevation in intracellular calcium flux; assay type: functional, cell-based; procedure, shortened: as §1
[6] = Inhibition of human MAGL mediated [14C]2-AG hydrolysis in COS cell; assay type: cell-based
Procedure, shortened: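 Enzyme source was cytosolic fractions of COS cells (MAGL-expressing), with hydrolysis of [14C]2-AG as the read-out; means of 4 determinations.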

[7] = biological target: Transient receptor potential cation channel subfamily A member 1 (Rattus norvegicus, UniProt Q6RI86); assay: Agonist activity at rat TRPA1 channel expressed in human HEK293 cells assessed as elevation in intracellular calcium flux; assay type: functional, cell-based; procedure, shortened: as §2
Sequence of Transient receptor potential cation channel subfamily A member 1 (Q6RI86 whole entry): as above

RBL-2H3 = assay: Inhibition of [14C]anandamide uptake in rat RBL-2H3; assay type: functional, cell-based
Procedure, shortened: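 Uptake of [14C]anandamide was measured in intact RBL-2H3 cells; means of n = 4.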

Sequence of Cannabinoid receptor 1 (P21554 whole entry): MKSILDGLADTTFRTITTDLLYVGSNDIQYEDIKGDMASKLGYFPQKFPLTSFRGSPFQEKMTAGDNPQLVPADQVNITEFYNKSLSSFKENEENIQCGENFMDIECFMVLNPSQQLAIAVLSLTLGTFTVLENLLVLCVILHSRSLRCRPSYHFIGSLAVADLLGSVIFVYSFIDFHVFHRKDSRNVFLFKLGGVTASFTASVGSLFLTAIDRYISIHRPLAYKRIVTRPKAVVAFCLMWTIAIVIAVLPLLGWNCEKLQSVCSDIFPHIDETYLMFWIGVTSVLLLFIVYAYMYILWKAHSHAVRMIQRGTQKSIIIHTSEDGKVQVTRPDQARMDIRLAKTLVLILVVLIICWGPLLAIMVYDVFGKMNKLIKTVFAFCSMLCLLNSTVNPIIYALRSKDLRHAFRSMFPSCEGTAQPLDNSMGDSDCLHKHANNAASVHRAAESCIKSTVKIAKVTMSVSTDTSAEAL

Row | SMILES | Ki (Cannabinoid receptor 1) | Efficacy [1] | IC50 [2] | Ki (Cannabinoid receptor 2) | IC50 [3] | Efficacy [4] | EC50 [5] | IC50 [6] | EC50 [7] | IC50 (RBL-2H3)
1 | CN(C)C(=O)Cn1nnc(CNC(=O)c2ccc(-c3ccccc3)cc2)n1 | > 10 µM | 1.2% | > 50 µM | > 10 µM | > 10 µM | 0% | > 100 µM | > 10 µM | > 100 µM | 2.3 µM
2 | COC(=O)Cn1nnnc1Cc1ccc(-c2ccccc2)cc1 | > 10 µM | 0% | > 50 µM | > 10 µM | > 10 µM | 0% | > 100 µM | > 10 µM | > 100 µM | 4.9 µM
3 | N#CCn1nnnc1Cc1ccc(-c2ccccc2)cc1 | > 10 µM | 5.4% | > 50 µM | > 10 µM | > 10 µM | 83.2% | > 100 µM | > 10 µM | 26.3 µM | 24.8 µM
4 | COC(=O)Cn1nnnc1CNC(=O)c1ccc(-c2ccccc2)cc1 | > 10 µM | 8.6% | > 50 µM | > 10 µM | > 10 µM | 0% | 29.6 µM | > 10 µM | > 100 µM | > 25 µM
5 | CC(=O)Cn1nnc(Cc2ccc(-c3ccccc3)cc2)n1 | > 10 µM | 0% | > 50 µM | 5.2 µM | > 10 µM | 61.4% | > 100 µM | > 10 µM | > 100 µM | > 25 µM
6 | CC(=O)Cn1nnnc1Cc1ccc(-c2ccccc2)cc1 | > 10 µM | 0% | > 50 µM | > 10 µM | > 10 µM | 11.4% | > 100 µM | > 10 µM | > 100 µM | 5 µM
7 | CC(C)Cn1nnnc1CNC(=O)c1ccc(-c2ccccc2)cc1 | > 10 µM | 9.1% | > 50 µM | > 10 µM | > 10 µM | 26.1% | 15 µM | > 10 µM | > 100 µM | > 25 µM
8 | CC(C)Cn1nnc(CNC(=O)c2ccc(-c3ccccc3)cc2)n1 | > 10 µM | 10.2% | > 50 µM | > 10 µM | > 10 µM | 0% | 53.5 µM | > 10 µM | > 100 µM | > 25 µM
9 | CC(C)Cn1nnnc1Cc1ccc(-c2ccccc2)cc1 | > 10 µM | 4.7% | > 50 µM | 7.7 µM | > 10 µM | 50.8% | > 100 µM | > 10 µM | > 100 µM | > 25 µM
10 | CN(C)C(=O)Cn1nnc(Cc2ccc(-c3ccccc3)cc2)n1 | > 10 µM | 5.3% | > 50 µM | > 10 µM | > 10 µM | 0% | > 100 µM | > 10 µM | > 100 µM | > 25 µM
11 | CC(=O)Cn1nnc(CNC(=O)c2ccc(-c3ccccc3)cc2)n1 | > 10 µM | 0% | > 50 µM | > 10 µM | > 10 µM | 14% | > 100 µM | > 10 µM | > 100 µM | > 25 µM
12 | N#CCn1nnc(CNC(=O)c2ccc(-c3ccccc3)cc2)n1 | > 10 µM | 2.6% | > 50 µM | > 10 µM | > 10 µM | 0% | > 100 µM | > 10 µM | > 100 µM | > 25 µM
13 | CN(C)C(=O)Cn1nnnc1Cc1ccc(-c2ccccc2)cc1 | > 10 µM | 4% | > 50 µM | > 10 µM | > 10 µM | 0% | > 100 µM | > 10 µM | > 100 µM | 5.1 µM
14 | COC(=O)Cn1nnc(CNC(=O)c2ccc(-c3ccccc3)cc2)n1 | > 10 µM | 2.2% | > 50 µM | > 10 µM | > 10 µM | 0% | > 100 µM | > 10 µM | > 100 µM | > 25 µM
15 | N#CCn1nnnc1CNC(=O)c1ccc(-c2ccccc2)cc1 | > 10 µM | 6.3% | > 50 µM | > 10 µM | > 10 µM | 0% | > 100 µM | > 10 µM | > 100 µM | > 25 µM
16 | CC(=O)Cn1nnnc1CNC(=O)c1ccc(-c2ccccc2)cc1 | > 10 µM | 7.7% | > 50 µM | > 10 µM | > 10 µM | 0% | > 100 µM | > 10 µM | > 100 µM | 12.5 µM
17 | CC(C)Cn1nnc(Cc2ccc(-c3ccccc3)cc2)n1 | 1.6 µM | 20.7% | > 50 µM | 4.7 µM | > 10 µM | 136% | 10 µM | > 10 µM | 26.3 µM | > 25 µM
18 | N#CCn1nnc(Cc2ccc(-c3ccccc3)cc2)n1 | > 10 µM | 0% | > 50 µM | 6.2 µM | > 10 µM | 102% | > 100 µM | > 10 µM | 16.2 µM | 5.1 µM
19 | COC(=O)Cn1nnc(Cc2ccc(-c3ccccc3)cc2)n1 | > 10 µM | 0% | > 50 µM | 8.1 µM | > 10 µM | 36% | > 100 µM | > 10 µM | > 100 µM | > 25 µM
